# PglD DTNB: PglD (C. jejuni) enzyme inhibition. purified PglD enzyme, DTNB colorimetric CoA detection. inhibition, % at 12.5 µM. actives 0.098% (n = 360,000). AID 602405; in the data active = inhibition above about 16%, passing the limit was not always enough
# RAD52 anneal inh: RAD52 (human) annealing inhibition. P43351. recombinant RAD52 DNA annealing, FRET fluorescence. inhibition, % at 18.7 µM. actives 0.46% (n = 360,000);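 active = every replicate showing at least 50% inhibition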
# E-selectin induc: E-selectin induction on HUVECs; P16581; HUVEC E-selectin immunofluorescence imaging; normalized: neutral wells 0, TNF-alpha wells 100; activation, % at 7.58 µM; actives 0.37% (n = 260,000);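 active = mean E-selectin-positive cell signal at least 10% of the positive control, reached in at least 60% of replicates, without over 20% cell loss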
#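 Test system – human umbilical vein endothelial cells (HUVEC), E-selectin induction · Input – 3,000 HUVEC seeded per well · Buffer or medium – EGM-2, gelatin · Compound dosing – single-point compound dose · Detection – immunofluorescence imaging · Measure – percent E-selectin-positive cells · Controls – TNF-alpha high, DMSO low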
# Ecoli rRNA inh: inhibitors of bacterial rRNA selective over humanized ribosomes. E. coli WT GFP vs humanized-ribosome RFP mutants, fluorescence, 24 h; active compounds read low; DMSO median 0, no signal -100. GFP signal change (wild-type ribosome), % (no concentration beside the values). actives 1.6% (n = 350,000). AID 720706;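 active = significant combined selectivity score with lowered wild-type GFP, culture density cut under 30%, mutant RFP and density less affected; inactive = any of these conditions unmet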
# RAD54 branch: blocks human RAD54 Holliday junction branch migration; Q92698; FAM/BHQ fluorescence; inhibition, % at 10.4 µM; actives 0.14% (n = 360,000); AID 602329;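 active = mean normalized replicate activity at least 40 and at least half of replicates scoring 40 or more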;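 note: 0% = median of neutral control wells and 100% = median of positive control wells; inhibitors cause a drop in the FAM fluorescence signal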
# Target sequence (Q92698 whole entry, looked up): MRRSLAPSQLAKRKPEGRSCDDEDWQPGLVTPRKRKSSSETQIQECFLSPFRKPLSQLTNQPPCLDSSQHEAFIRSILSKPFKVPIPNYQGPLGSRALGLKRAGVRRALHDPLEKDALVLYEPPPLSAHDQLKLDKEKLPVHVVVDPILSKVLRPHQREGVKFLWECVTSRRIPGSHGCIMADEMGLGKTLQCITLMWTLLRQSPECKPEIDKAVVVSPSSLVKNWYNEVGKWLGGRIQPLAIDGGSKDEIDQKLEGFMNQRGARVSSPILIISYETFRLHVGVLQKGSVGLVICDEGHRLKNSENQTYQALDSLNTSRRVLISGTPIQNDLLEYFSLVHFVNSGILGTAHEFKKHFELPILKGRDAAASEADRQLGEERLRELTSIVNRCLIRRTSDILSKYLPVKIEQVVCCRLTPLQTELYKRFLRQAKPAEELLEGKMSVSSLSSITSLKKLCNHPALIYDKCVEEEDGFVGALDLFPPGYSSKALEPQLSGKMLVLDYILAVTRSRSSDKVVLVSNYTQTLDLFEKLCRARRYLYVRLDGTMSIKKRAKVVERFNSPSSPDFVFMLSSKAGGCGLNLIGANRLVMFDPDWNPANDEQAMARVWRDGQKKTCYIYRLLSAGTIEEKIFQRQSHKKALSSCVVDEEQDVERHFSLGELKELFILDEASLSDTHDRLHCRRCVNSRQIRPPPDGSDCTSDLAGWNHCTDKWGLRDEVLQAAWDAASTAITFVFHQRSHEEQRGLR
# XiGFP reactiv: activators of X-chromosome reactivation in mouse fibroblasts | AID 743238 | activation, % at 7.58 µM | actives 0.055% (n = 360,000) | XiGFP mouse fibroblasts, % GFP-positive cells imaging, 3 d; cells co-treated with 5-aza-dC sensitizer; scaled so ellipticine positive control = 100%;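 active = mean normalized replicate activation at least 10% and every replicate at or above 10%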;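 note: 0% = median of on-plate neutral control wells and 100% = ellipticine 6 µM median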
#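 Material: SV40-immortalized XiGFP fibroblast cells, line 68-5-11 | Buffer or medium: DMEM containing 5-aza-dC | Dosing: One concentration, pinned | Times: 3 d treatment, 15 min room-temperature fixation | Controls: Ellipticine 6 µM positive control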
# Active calls of the source: *; ? = inconclusive; nt = not tested or not shown. A selection: hits, their analogues and other compounds. The true share with any hit is near 2%.
SMILES,PglD DTNB,RAD52 anneal inh,E-selectin induc,Ecoli rRNA inh,RAD54 branch,XiGFP reactiv
Nc1ccccc1Sc1nc2ccccc2[nH]1,nt,4,2,nt,nt,0
C[C@H](CO)N1C[C@H](C)[C@@H](CN(C)S(=O)(=O)c2ccc(Cl)cc2)Oc2ccc(NS(=O)(=O)c3ccc(F)cc3)cc2CC1=O,2,nt,59*,-3,-3,0
Cc1ccccc1S(=O)(=O)N1CCCCN2[C@H](CO)[C@H](c3ccc(-c4ccccc4)cc3)[C@@H]2C1,0,28,nt,nt,3,nt
CCN(CC)S(=O)(=O)c1ccc(/C=C/C(=O)Nc2cccc(F)c2)cc1,3,-18,nt,-17*,4,0
C[C@H](CO)N1C[C@H](C)[C@@H](CN(C)C(=O)NC2CCCCC2)Oc2ccc(NC(=O)Cc3cn(C)c4ccccc34)cc2C1=O,1,-5,nt,-1,-11,-1
COc1ccc(CN2CCCCCC2)cc1,-1,-14,2,7,-1,0
CCOC(=O)Nc1ccc2nc3n(c(=O)c2c1)CCCCC3,nt,-14,4,9,nt,0
CN(C)CC#Cc1ccc([C@@H]2[C@H]3CN(C(=O)CN(C)C)CCCCN3[C@H]2CO)cc1,-4,62*,0,5,-10,0
CCOC(=O)c1ccc(-n2c(N)c(C(=O)NCc3ccco3)sc2=S)cc1,2,6,nt,-26*,0,nt
C[C@@H]1CCCCO[C@H](CN(C)S(C)(=O)=O)[C@@H](C)CN([C@H](C)CO)C(=O)c2cc(NC(=O)C3CCCCC3)ccc2O1,-1,-2,0,2,0,0
O=S(=O)(Nc1ccccc1Cl)c1ccc(-c2ccccn2)s1,0,-20,0,-37*,-2,0
C[C@H]1CN([C@@H](C)CO)C(=O)c2c(c3ccccc3n2C)-c2ccccc2CO[C@@H]1CN(C)S(=O)(=O)c1ccccc1F,-2,13,0,2,14,0
CCC(=O)N[C@@H]1CC[C@H](CCNC(=O)Nc2ccc(C(F)(F)F)cc2)O[C@H]1CO,1,3,0,-56,-10,0
Cc1ccc(NC(=S)NC(=O)c2ccc(F)cc2)cc1S(=O)(=O)Nc1ccccc1Cl,nt,-38,nt,-26*,nt,0
COc1cc(C(F)(F)F)c(C(=O)N(C)Cc2ccc(Cl)c(Cl)c2)cn1,-1,-3,0,-22*,5,0
O=C1N[C@H](Cc2ccccc2)COCc2cn(nn2)CC[C@@H]1Cc1ccccc1,nt,3,0,2,nt,?
O=C(C1CCCC1)N1C[C@@H]2N[C@H](C1)C2c1ccc(/C=C/c2ccccc2)cc1 (stereo partly specified),nt,58*,3,-57,nt,0
O=C(C[C@@H]1CC[C@H]2[C@@H](COC[C@H](O)CN2C(=O)Nc2cccc(F)c2)O1)NCc1ccccc1F,19*,9,0,-10,-3,0
CCNC(=O)C[C@H]1CC[C@H]2[C@@H](COC[C@@H](O)CN2C(=O)Nc2ccc(C(F)(F)F)cc2)O1,-2,1,1,-54,-5,0
O=C(C[C@@H]1C=C[C@@H](NC(=O)CCN2CCCCC2)[C@H](CO)O1)Nc1ccc(-c2ccccc2)cc1,1,5,0,-2,9,0
COc1cccc(/C=N/NC(=O)c2ccc(CN3c4cccc5cccc(c45)S3(=O)=O)cc2)c1,-2,-12,nt,8,-5,0
CNC[C@H]1OCCCC[C@H](C)Oc2ccc(NC(=O)C3CCCCC3)cc2C(=O)N([C@H](C)CO)C[C@@H]1C,-2,-134,0,4,-5,-1
NC(=O)CCCc1nc(-c2ccccc2Cl)no1,-2,nt,nt,nt,7,nt
COc1cc(/C=C/C(=O)OCN2C(=O)c3ccccc3C2=O)ccc1OC(F)F,nt,-11,0,2,5,0
Cc1ccc(S(=O)(=O)N(C)c2ccc(OCC(=O)O)cc2)cc1,-8,nt,nt,nt,-11,nt
SMILES,PglD DTNB,RAD52 anneal inh,E-selectin induc,Ecoli rRNA inh,RAD54 branch,XiGFP reactiv
O=C(NC(=S)Nc1nc(-c2cccc([N+](=O)[O-])c2)cs1)c1ccccc1Cl,nt,-20,0,-19*,nt,0
C[C@@H]1CN([C@@H](C)CO)S(=O)(=O)c2ccc(C3=CCCCC3)cc2O[C@H]1CN(C)C(=O)C1CCCCC1,-2,-1,0,3,9,-1
COc1ccc(S(=O)(=O)Nc2cccc3c2O[C@H](CN(C)C(=O)Nc2c(C)noc2C)[C@@H](C)CN([C@@H](C)CO)C3=O)cc1,-2,7,32*,5,-9,0
CC(=O)N1N=C2c3ccccc3CCC2C1c1ccc(F)cc1 (stereo unspecified),-2,-4,nt,-44,-1,2
c1ccc(OCCSc2nnc3sc4ccccc4n23)cc1,-2,-3,nt,-41*,11,nt
CCOC(=O)c1cccc(NC(=O)CCc2ccccc2)c1,-3,-5,1,-19,3,0
CCc1nnc(NS(=O)(=O)c2ccc(NC(=S)NC(=O)/C=C/c3ccc(OC)cc3)cc2)s1,nt,nt,-1,nt,nt,0
COc1ccc(S(=O)(=O)N(C)C[C@@H]2OCCCC[C@@H](C)Oc3ccc(NS(=O)(=O)c4cn(C)cn4)cc3C(=O)N([C@@H](C)CO)C[C@H]2C)cc1,5,6,nt,-6,-4,0
COc1ccc(NC(=O)COc2ccc(C(=O)OCC(=O)N(C(C)C)C(C)C)cc2OC)cc1,4,-12,nt,-27*,3,0
COc1ccccc1NC(=O)N1CC[C@@H]2[C@H]1c1cc(C#Cc3ccc(F)cc3)ccc1N(C)[C@@H]2CO,2,70*,0,-2,6,0
C[C@@H]1CN([C@H](C)CO)C(=O)c2cc(NS(=O)(=O)c3cccs3)ccc2O[C@H]1CN(C)S(C)(=O)=O,-3,-2,33*,-1,-2,0
CSc1ccccc1NC(=O)CSc1n[nH]c(C)c1[N+](=O)[O-],nt,-38,3,-30*,nt,0
Cc1cc(C)cc(NC(=O)Nc2ccc3c(c2)N(C)C(=O)CS3)c1,6,-115,nt,-2,-8,0
COc1ccc(C(=O)/C=C2\Sc3ccccc3N2C)cc1,nt,-25,nt,4,nt,0
O=S(=O)(NCc1csc(-c2cccs2)n1)c1cccc(C(F)(F)F)c1,2,-18,60*,-36,-3,0
C[C@@H]1CCCCO[C@H](CN(C)Cc2ccncc2)[C@H](C)CN([C@H](C)CO)C(=O)c2cc(NS(=O)(=O)c3ccc(Cl)cc3)ccc2O1,-4,1,0,-8,8,0
